Results: ChEMBL document CHEMBL3588829, “Dehydro-β-proline Containing α4β1 Integrin Antagonists: Stereochemical Recognition in Ligand-Receptor Interplay” (ACS Med Chem Lett, 2015)

What was measured:
Integrin alpha-4/beta-1 [1] = molecular target: T1, Integrin alpha-4/beta-1 (Homo sapiens, UniProt P05556+P13612); assay: Inhibition of human alpha4beta1 integrin expressed in human Jurkat cells assessed as inhibition of cell adhesion to VCAM-1; type: cell-based
Outline: (§1)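 Cell adhesion inhibition assay, run on Jurkat with VCAM-1, RPMI8866, K562 or SK-MEL-24 cells. Each experiment was run in quadruplicate and repeated at least three times.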

Integrin alpha-5/beta-1 = Integrin alpha-5/beta-1 (Homo sapiens, UniProt P05556+P08648); assay: Inhibition of human alpha5beta1 integrin expressed in human K-562 cells assessed as inhibition of cell adhesion to fibronectin; type: cell-based, K562; outline: as §1
Sequence of Integrin alpha-5/beta-1 (P05556 21-798 limits assumed): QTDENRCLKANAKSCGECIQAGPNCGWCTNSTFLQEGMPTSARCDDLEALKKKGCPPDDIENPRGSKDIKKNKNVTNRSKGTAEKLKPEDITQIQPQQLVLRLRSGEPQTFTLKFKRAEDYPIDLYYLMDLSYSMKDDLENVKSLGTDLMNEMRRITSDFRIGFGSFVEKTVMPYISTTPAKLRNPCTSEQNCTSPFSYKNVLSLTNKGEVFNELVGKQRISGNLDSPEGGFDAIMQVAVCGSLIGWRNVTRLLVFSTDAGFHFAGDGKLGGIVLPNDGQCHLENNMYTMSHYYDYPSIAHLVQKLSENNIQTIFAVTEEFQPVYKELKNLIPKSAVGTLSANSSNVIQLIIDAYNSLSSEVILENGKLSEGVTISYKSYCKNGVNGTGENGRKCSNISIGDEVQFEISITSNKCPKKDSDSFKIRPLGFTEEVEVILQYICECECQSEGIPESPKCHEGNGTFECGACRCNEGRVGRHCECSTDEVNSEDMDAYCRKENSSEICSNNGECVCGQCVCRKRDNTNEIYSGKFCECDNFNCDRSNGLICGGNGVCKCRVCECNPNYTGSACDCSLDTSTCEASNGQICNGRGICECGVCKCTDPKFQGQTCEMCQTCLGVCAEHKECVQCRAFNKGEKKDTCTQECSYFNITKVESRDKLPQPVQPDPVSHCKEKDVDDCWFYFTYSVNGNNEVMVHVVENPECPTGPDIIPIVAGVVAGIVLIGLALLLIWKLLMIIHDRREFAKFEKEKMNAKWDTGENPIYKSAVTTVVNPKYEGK
Sequence of Integrin alpha-5/beta-1 (P08648 42-894 limits assumed): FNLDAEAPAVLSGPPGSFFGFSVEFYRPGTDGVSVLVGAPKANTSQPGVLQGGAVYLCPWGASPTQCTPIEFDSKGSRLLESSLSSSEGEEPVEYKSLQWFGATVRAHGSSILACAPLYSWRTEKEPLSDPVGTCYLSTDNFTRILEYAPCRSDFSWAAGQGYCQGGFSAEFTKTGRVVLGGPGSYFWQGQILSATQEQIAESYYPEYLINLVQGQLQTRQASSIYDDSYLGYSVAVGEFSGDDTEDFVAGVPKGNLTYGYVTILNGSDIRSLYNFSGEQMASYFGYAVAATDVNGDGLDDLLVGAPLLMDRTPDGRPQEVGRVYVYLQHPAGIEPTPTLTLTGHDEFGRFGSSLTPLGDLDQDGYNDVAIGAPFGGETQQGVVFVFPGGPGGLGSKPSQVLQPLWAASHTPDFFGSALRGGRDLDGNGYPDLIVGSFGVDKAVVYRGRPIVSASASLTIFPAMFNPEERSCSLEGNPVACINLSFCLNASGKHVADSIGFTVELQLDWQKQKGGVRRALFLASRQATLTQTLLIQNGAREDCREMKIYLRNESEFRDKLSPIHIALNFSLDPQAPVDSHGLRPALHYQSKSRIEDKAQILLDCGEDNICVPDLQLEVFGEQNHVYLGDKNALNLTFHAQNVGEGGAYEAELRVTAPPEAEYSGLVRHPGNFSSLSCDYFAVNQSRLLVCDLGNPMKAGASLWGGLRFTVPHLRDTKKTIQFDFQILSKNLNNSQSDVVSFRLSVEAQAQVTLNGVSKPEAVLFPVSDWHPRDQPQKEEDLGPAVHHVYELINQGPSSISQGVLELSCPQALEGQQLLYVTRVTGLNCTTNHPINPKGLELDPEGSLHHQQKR
Sequence of Integrin alpha-5/beta-1 (P08648 895-1049 limits assumed): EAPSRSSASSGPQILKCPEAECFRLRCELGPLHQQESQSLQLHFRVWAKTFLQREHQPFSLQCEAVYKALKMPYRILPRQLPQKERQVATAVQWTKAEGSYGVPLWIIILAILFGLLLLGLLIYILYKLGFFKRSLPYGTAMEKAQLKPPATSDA

[2] = Inhibition of human […] integrin expressed in human Jurkat cells assessed as inhibition of cell adhesion to ICAM1; type: cell-based
Integrin alpha-4/beta-7 = molecular target: T2, Integrin alpha-4/beta-7 (Homo sapiens, UniProt P13612+P26010); assay: Inhibition of human alpha4beta7 integrin expressed in human RPMI8866 cells assessed as inhibition of cell adhesion to MadCam1; type: cell-based; outline: as §1
T2 sequence (P13612 whole entry): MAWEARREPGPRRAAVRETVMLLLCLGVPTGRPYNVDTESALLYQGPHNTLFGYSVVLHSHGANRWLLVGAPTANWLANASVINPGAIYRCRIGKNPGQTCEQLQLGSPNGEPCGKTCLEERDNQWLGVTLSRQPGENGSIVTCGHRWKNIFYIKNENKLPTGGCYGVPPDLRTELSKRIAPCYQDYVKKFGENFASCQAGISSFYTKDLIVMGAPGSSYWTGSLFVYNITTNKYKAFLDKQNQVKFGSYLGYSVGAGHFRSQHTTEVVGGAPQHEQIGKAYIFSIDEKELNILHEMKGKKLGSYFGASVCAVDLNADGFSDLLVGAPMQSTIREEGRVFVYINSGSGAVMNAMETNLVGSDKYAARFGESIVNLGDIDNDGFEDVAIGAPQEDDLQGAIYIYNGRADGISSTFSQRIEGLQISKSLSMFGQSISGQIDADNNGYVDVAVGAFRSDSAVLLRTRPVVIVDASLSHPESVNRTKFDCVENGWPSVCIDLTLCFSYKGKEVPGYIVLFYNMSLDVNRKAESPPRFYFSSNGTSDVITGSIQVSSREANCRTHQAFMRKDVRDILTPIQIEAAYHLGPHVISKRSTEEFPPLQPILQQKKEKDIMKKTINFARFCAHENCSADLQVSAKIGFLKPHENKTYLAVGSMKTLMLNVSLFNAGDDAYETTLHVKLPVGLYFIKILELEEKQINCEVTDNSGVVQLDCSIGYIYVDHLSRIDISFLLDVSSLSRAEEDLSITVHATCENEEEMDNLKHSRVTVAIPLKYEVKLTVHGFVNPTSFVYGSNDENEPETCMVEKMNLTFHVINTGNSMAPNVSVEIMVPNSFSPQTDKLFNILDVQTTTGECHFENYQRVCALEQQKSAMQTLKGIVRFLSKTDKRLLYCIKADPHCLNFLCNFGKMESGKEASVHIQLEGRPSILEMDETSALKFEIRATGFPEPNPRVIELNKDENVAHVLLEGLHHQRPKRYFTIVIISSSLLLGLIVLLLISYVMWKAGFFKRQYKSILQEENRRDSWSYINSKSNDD
T2 sequence (P26010 whole entry): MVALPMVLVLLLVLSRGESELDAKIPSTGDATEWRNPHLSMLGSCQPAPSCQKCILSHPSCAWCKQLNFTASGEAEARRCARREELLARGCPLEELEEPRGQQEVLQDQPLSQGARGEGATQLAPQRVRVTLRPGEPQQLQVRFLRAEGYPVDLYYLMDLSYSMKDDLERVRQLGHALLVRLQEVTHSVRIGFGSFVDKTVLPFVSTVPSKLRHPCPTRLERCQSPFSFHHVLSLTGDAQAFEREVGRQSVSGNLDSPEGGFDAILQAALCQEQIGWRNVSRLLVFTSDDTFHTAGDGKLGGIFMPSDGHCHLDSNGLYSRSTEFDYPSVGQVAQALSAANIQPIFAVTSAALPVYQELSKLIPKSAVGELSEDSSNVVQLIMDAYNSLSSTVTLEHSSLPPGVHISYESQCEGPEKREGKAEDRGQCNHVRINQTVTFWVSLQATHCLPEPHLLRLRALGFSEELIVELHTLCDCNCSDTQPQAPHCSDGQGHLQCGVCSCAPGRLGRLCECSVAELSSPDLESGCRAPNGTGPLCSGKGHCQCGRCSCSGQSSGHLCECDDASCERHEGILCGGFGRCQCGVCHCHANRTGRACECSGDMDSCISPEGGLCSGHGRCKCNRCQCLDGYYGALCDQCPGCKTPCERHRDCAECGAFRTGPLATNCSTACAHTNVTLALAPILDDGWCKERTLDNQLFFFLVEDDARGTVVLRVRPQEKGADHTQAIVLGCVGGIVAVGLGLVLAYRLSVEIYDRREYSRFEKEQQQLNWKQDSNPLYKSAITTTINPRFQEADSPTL

Integrin alpha-4/beta-1 [3] = molecular target: T1, Integrin alpha-4/beta-1; assay: Antagonist activity at human alpha4beta1integrin in human Jurkat cells assessed as reduction of VCAM-1-induced ERK1/2 phosphorylation after 60 mins by Western blot analysis; type: cell-based
Outline: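 Jurkat cells were serum-starved for 16 h in RPMI-1640 with 1% FBS, then preincubated with compound in suspension for 60 min. They were then kept in suspension or plated on VCAM-1-coated wells, with poly-L-lysine as the nonspecific substrate. After 60 min the cells were lysed and Western blotted for pERK1/2 and total ERK1/2. Densitometry normalized pERK1/2 to tERK1/2 (mean ± SEM, n = 6). IC50 came from a separate concentration series.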

Integrin alpha-V/beta-3 = Integrin alpha-V/beta-3 (Homo sapiens, UniProt P05106+P06756); assay: Inhibition of human alphaVbeta3 integrin expressed in human SK-MEL-24 cells assessed as inhibition of cell adhesion to fibronectin
Sequence of Integrin alpha-V/beta-3 (P05106 27-788 limits assumed): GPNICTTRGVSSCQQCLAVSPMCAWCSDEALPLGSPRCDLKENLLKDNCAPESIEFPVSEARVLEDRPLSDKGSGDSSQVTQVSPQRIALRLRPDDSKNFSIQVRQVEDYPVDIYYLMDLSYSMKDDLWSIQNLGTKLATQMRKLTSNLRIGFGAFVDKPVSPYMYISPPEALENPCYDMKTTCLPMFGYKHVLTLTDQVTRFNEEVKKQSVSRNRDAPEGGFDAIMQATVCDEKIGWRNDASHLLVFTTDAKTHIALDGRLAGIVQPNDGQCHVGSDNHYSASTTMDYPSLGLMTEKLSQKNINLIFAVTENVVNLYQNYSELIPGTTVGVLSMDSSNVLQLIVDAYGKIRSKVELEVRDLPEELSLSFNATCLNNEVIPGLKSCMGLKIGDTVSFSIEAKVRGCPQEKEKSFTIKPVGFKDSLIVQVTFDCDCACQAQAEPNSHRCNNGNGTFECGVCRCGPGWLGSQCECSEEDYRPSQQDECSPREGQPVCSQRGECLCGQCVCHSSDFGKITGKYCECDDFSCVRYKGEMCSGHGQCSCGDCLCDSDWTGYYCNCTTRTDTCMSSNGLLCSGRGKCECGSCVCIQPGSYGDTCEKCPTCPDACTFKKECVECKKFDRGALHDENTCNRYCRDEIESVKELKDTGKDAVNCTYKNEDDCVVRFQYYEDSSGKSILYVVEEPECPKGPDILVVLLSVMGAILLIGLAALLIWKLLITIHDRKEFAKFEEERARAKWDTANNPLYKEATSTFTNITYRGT
Sequence of Integrin alpha-V/beta-3 (P06756 31-889 limits assumed): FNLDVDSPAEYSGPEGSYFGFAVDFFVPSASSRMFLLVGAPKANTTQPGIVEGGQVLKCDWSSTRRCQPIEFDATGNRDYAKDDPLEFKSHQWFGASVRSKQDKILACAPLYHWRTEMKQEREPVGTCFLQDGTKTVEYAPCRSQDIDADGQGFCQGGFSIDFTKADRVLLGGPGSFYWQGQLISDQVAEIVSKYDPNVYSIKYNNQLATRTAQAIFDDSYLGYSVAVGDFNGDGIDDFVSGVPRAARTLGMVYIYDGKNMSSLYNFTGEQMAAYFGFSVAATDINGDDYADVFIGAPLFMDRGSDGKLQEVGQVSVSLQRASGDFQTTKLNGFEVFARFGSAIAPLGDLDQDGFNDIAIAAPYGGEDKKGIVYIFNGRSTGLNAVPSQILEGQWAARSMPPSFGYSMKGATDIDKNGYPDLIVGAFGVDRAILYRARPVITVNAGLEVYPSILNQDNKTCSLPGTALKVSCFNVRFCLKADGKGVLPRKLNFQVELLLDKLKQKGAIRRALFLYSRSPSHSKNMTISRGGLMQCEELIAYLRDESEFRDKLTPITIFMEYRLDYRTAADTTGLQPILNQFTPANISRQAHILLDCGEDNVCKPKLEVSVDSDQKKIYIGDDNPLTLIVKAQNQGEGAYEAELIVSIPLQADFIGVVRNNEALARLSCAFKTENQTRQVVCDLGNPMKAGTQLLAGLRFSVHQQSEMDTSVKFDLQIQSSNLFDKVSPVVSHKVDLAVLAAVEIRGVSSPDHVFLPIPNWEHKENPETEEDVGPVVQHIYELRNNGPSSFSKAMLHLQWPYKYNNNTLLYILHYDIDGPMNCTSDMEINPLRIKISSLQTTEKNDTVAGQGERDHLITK
Sequence of Integrin alpha-V/beta-3 (P06756 891-1048 limits assumed): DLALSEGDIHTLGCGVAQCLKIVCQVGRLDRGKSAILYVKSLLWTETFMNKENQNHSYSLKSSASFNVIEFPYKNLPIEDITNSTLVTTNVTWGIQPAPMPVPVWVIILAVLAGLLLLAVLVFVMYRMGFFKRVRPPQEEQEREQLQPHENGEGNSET

T1 sequence (P05556 whole entry, one chain of several): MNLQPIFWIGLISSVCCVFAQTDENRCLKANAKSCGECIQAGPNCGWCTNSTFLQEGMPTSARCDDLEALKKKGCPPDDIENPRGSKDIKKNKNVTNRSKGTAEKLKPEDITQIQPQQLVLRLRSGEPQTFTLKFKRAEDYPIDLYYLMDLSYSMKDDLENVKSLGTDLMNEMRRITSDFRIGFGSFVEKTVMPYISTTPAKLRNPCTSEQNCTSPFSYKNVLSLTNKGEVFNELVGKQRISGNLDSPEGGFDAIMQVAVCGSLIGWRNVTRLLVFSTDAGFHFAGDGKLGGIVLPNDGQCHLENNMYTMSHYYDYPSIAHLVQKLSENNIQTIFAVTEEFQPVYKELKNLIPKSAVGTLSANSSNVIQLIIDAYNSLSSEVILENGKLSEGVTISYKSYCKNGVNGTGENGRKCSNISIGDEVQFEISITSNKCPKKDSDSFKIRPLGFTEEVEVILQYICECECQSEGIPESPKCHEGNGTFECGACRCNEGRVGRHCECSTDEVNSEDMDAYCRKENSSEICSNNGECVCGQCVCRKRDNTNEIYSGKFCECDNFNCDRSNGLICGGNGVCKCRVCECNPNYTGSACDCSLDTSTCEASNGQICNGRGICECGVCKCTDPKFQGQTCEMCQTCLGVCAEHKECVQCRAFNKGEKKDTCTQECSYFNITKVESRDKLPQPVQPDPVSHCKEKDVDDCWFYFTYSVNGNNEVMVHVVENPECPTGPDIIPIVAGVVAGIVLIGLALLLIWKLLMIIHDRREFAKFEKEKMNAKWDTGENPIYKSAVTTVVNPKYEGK

SMILES: Cc1ccccc1NC(=O)Nc1ccc(CNC(=O)C2=CCN(C(=O)CC(=O)O)[C@H]2C(C)C)cc1
- IC50 (Integrin alpha-4/beta-1 [1]): > 1000 nM

SMILES: Cc1ccccc1NC(=O)Nc1ccc(CNC(=O)C2=CCN(C(=O)CC(=O)O)[C@@H]2C(C)C)cc1
- IC50 (Integrin alpha-4/beta-1 [1]): 10 nM
- IC50 (Integrin alpha-5/beta-1): > 1000 nM
- IC50 [2]: > 1000 nM
- IC50 (Integrin alpha-4/beta-7): 270 nM
- IC50 (Integrin alpha-4/beta-1 [3]): 10 nM
- IC50 (Integrin alpha-V/beta-3): > 1000 nM

SMILES: Cc1ccccc1NC(=O)N1CC=C(C(=O)NCc2ccc(NC(=O)CC(=O)O)cc2)[C@H]1C(C)C
- IC50 (Integrin alpha-4/beta-1 [1]): 250 nM

SMILES: Cc1ccccc1NC(=O)Nc1ccc(CNC(=O)C2=CCN(C(=O)CC(=O)O)[C@@H]2C2CCCCC2)cc1
- IC50 (Integrin alpha-4/beta-1 [1]): 62 nM
- IC50 (Integrin alpha-5/beta-1): > 1000 nM
- IC50 [2]: > 1000 nM
- IC50 (Integrin alpha-4/beta-7): 343 nM
- IC50 (Integrin alpha-4/beta-1 [3]): 131 nM
- IC50 (Integrin alpha-V/beta-3): > 1000 nM

SMILES: Cc1ccccc1NC(=O)Nc1ccc(CNC(=O)C2=CCN(C(=O)CC(=O)O)[C@H]2C2CCCCC2)cc1
- IC50 (Integrin alpha-4/beta-1 [1]): > 1000 nM

SMILES: Cc1ccccc1NC(=O)N1CC=C(C(=O)NCc2ccc(NC(=O)CC(=O)O)cc2)[C@@H]1C(C)C
- IC50 (Integrin alpha-4/beta-1 [1]): 110 nM
